Assay [1] concerns the target T1, testicular β-glucosidase 2 (Rattus norvegicus, UniProt Q5M868).
T1 sequence (Q5M868 1-912): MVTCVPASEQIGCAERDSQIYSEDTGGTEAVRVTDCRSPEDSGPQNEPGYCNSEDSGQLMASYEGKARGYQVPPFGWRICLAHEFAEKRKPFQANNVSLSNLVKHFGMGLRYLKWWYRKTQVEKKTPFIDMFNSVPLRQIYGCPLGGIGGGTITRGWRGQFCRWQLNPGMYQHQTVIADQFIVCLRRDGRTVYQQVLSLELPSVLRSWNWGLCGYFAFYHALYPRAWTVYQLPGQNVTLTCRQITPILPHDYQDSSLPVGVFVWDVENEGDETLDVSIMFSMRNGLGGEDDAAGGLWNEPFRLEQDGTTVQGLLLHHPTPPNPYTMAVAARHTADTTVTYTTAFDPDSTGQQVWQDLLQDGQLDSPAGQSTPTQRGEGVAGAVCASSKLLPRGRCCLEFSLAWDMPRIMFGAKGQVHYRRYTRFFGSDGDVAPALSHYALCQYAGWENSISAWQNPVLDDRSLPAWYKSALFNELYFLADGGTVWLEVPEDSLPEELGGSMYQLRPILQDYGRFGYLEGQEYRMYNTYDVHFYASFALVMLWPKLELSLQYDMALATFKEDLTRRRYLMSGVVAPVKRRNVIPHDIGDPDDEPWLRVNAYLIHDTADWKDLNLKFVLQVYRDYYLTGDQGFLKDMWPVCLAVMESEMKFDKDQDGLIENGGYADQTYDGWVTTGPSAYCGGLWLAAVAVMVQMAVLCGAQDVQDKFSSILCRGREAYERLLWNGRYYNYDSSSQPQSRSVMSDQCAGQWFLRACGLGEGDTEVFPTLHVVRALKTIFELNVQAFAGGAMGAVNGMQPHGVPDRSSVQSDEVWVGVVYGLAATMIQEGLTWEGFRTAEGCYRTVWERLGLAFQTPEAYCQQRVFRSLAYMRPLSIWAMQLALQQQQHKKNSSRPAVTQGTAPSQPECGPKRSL
As to the kind of experiment: Testicular glucosidase assay. Format: biochemical, Long Evans (LE) rat. To be noted: for β-glucosidase 2 IC50 (LE rat): rat testicular microsomes, n.i. = no inhibition at 1000 µM concentration.

Assay [2] addresses T2, ceramide-specific glucosyltransferase (Mus musculus, UniProt O88693).
T2 sequence (O88693 1-394): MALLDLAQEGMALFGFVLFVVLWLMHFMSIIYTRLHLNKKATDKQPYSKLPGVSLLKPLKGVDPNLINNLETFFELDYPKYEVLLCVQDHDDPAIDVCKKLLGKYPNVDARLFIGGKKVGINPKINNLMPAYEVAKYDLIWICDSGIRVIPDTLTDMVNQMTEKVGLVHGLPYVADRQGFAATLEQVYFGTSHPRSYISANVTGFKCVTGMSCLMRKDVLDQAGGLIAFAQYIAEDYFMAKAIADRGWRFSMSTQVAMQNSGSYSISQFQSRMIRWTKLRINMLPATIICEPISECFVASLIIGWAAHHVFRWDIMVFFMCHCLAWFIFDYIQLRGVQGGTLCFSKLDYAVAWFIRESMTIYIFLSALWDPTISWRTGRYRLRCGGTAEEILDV
As to the kind of experiment: Ceramide-specific glucosyltransferase assay, mouse testicular microsomes. Format: biochemical, C57BL/6 mouse. To be noted: for ceramide-specific glucosyltransferase IC50 (C57BL/6, mouse): mouse testicular microsomes, n.i. = no inhibition at 1000 µM concentration.

The test system of assay [3] is β-mannosidase (Roman snail). Briefly: Glycosidase inhibition assay, β-mannosidase. To be noted: 100 µM compound; substrate at Km. Format: biochemical. The method, boiled down: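 Test compound is at 100 µM. Enzyme addition starts the reaction, which runs 4–5 min at room temperature before quenching with 0.2 M sodium borate (pH 9.8). Absorbance is read at 405 nm and given as % remaining activity.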

For assay [4], the target named is α-galactosidase (green coffee beans) (Coffea arabica, UniProt Q42656). As to the kind of experiment: biochemical. To be noted: for remaining activity at 100 µM: read-out: α-Gal % Ra (% remaining activity at 100 µM).
Assay [5] relates to α-glucosidase (Saccharomyces cerevisiae). As to the kind of experiment: Glycosidase inhibition assay, α-glucosidase. The assay is classed as biochemical. To be noted: 100 µM compound; substrate at Km.
The next assay relates to β-glucosidase (almond). As to the kind of experiment: Glycosidase inhibition assay, β-glucosidase. The assay is classed as biochemical. To be noted: substrate at Km; for β-Glc % Ra (% remaining activity at 100 µM): 100 µM compound; for IC50: read-out: β-Glc IC50. Put shortly: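 Enzyme is added last; incubation is 4–5 min at room temperature, then 0.2 M sodium borate (pH 9.8) quenches. Absorbance at 405 nm gives % remaining activity at 100 µM compound. IC50 comes from non-linear fitting of relative activity versus concentration to a Hill-slope equation.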

Assay [6] has as its target T3, ceramide-specific glucosyltransferase (Rattus norvegicus, UniProt Q9R0E0).
T3 sequence (Q9R0E0 1-394): T2 sequence (O88693 1-394) with D96E, K164R, R249K, T377A
Briefly: Ceramide-specific glucosyltransferase assay, rat testicular microsomes. To be noted: for ceramide-specific glucosyltransferase IC50 (LE rat): rat testicular microsomes, n.i. = no inhibition at 1000 µM concentration. Format: biochemical, Long Evans (LE) rat.

For assay [7], the target named is T4, α-mannosidase (jack bean) (Canavalia ensiformis, UniProt C0HJB3).
T4 sequence (C0HJB3 1-562 limits assumed): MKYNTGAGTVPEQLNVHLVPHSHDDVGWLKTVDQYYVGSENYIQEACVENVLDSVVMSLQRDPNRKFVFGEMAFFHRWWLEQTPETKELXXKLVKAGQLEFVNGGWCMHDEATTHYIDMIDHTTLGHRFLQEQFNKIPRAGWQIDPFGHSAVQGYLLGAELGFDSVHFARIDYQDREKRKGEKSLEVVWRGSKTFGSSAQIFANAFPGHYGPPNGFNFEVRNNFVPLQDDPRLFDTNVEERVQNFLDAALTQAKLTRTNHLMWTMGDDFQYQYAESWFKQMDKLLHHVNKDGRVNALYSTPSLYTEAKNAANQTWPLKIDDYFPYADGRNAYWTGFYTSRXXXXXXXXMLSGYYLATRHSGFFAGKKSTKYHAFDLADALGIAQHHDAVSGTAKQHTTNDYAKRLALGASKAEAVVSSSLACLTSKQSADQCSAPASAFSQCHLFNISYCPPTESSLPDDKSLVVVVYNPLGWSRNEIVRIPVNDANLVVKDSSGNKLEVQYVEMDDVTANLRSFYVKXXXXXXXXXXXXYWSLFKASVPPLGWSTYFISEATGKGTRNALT
T4 sequence (C0HJB3 563-981 partner limits assumed): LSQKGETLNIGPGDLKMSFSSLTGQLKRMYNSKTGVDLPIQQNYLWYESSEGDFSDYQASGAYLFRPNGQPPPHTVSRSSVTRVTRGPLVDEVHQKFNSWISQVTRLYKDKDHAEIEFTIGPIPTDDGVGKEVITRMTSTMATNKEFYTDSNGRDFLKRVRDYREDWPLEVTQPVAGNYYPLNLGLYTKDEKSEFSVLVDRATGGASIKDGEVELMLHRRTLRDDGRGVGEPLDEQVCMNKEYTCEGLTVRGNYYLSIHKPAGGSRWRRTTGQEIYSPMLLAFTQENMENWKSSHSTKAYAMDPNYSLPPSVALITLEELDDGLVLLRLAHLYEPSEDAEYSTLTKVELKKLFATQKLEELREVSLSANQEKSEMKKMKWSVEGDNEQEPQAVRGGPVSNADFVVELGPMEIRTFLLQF
Briefly: Glycosidase inhibition assay, α-mannosidase. Format: biochemical. To be noted: for remaining activity at 100 µM: read-out: α-Man % Ra (% remaining activity at 100 µM). Put shortly:
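Enzyme starts the reaction with test compound at 100 µM. After 4–5 min at room temperature, 0.2 M sodium borate (pH 9.8) quenches it. Absorbance is read at 405 nm and reported as % remaining activity.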

The target of assay [8] is β-galactosidase (Escherichia coli) (Escherichia coli, UniProt P00722). As to the kind of experiment: biochemical. To be noted: for remaining activity at 100 µM: read-out: β-Gal % Ra (% remaining activity at 100 µM).
The mark [9] stands for this setting: 100 µM compound, substrate at Km.

Numbering of substitutions follows the chain as printed. Some results are limits rather than exact numbers.

Sequence of α-galactosidase (green coffee beans) (Q42656 16-378): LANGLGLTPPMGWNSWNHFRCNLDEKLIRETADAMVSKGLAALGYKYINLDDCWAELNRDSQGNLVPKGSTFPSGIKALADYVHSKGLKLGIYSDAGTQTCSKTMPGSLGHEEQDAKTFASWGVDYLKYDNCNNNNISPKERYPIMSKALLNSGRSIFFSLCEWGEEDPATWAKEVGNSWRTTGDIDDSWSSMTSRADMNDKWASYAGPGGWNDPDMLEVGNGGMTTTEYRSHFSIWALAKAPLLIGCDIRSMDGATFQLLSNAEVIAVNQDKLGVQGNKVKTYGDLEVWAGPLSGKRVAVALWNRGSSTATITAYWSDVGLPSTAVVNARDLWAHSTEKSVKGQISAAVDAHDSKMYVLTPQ
Sequence of β-galactosidase (Escherichia coli) (P00722 2-1024): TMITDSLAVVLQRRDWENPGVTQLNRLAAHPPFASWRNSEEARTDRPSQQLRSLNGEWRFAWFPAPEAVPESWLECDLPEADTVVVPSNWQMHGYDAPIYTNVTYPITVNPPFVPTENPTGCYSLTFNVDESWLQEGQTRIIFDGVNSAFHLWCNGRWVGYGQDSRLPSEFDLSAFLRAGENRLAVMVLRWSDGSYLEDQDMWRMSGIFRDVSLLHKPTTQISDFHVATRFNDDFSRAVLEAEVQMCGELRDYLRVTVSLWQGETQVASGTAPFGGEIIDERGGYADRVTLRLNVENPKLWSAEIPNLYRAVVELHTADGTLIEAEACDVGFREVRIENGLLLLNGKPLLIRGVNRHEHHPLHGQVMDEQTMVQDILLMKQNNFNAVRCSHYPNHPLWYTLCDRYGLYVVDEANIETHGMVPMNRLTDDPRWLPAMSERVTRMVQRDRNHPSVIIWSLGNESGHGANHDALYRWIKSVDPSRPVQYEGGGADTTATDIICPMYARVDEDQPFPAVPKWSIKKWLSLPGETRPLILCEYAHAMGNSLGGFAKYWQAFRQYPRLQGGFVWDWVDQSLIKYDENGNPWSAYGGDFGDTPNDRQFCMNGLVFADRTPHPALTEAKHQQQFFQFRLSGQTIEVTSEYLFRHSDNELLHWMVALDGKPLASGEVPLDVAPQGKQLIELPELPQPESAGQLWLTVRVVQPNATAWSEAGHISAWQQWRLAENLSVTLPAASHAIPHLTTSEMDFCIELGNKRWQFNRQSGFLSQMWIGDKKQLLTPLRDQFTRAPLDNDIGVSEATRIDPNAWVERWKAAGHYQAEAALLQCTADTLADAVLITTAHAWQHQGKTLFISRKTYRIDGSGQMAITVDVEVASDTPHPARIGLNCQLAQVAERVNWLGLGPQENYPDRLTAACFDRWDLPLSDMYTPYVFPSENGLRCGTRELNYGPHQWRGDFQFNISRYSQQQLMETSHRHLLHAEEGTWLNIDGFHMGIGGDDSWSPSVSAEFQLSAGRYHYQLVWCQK

Consider `CCCCCCCCCN1[C@H](CO)C(O)[C@H]1CO` [Compound 23, ((2R,4R)-3-Hydroxy-1-nonylazetidine-2,4-diyl)dimethanol], for which the IC50 in assay [1], in assay [2] and in assay [6] was > 300 µM each time. In assay [3], the “β-Man % Ra (% remaining activity at 100 µM)” value was 115%. The remaining activity at 100 µM in assay [4] is 99%; in assay [7], 100%; in assay [8] it was 88%. For the same molecule, the “α-Glc % Ra (% remaining activity at 100 µM)” value in assay [5] was 100%. For the same molecule, in the assay with β-glucosidase (almond), the “β-Glc % Ra (% remaining activity at 100 µM)” value came to 95%.
As to `CCCCN1[C@@H](CO)C(O)[C@@H]1CO` [Compound 26, ((2S,4S)-1-Butyl-3-hydroxyazetidine-2,4-diyl)dimethanol], the 50% inhibitory concentration (IC50) in assay [1], in [2] and in [6] was > 300 µM each time. Also, the “β-Man % Ra (% remaining activity at 100 µM)” value in [3] is 95%. Besides, the remaining activity at 100 µM in assay [4] is 98%; in [7] it was 98%; in assay [8], 96%. Further, in assay [5], the “α-Glc % Ra (% remaining activity at 100 µM)” value is reported as 90%. In addition, the “β-Glc % Ra (% remaining activity at 100 µM)” value with β-glucosidase (almond) is 82%.
As for `CCCCCCCCCN1[C@@H](CO)C(O)[C@@H]1CO` [Compound 27, ((2S,4S)-3-Hydroxy-1-nonyl-azetidine-2,4-diyl)dimethanol], the results for the half-inhibitory concentration (IC50) in assay [1], in assay [2] and in [6] were 70 µM, > 300 µM and > 300 µM, respectively. Moreover, the “β-Man % Ra (% remaining activity at 100 µM)” value in assay [3] is listed as 106%. Also, the remaining activity at 100 µM in assay [4] worked out at 57%; in assay [7], 99%; in [8], 99%. Further, the “α-Glc % Ra (% remaining activity at 100 µM)” value in [5] is 100%. Moreover, the “β-Glc % Ra (% remaining activity at 100 µM)” value with β-glucosidase (almond) stood at 95%.
On to `CCCCN1CCC[C@@H](O)[C@H](O)[C@@H](O)C1` [Compound 1, (3S,4S,5R)-1-Butylazocane-3,4,5-triol], for which the “β-glucosidase 2 IC50 (LE rat)” value in assay [1] was “did not show inhibitory activity and n.i”. Further, in assay [2], the “ceramide-specific glucosyltransferase IC50 (C57BL/6, mouse)” value is “n.i”. In addition, the “β-Man % Ra (% remaining activity at 100 µM)” value in assay [3] came to 100%. The values for the remaining activity at 100 µM in assay [4], in [7] and in assay [8] were 100%, 100% and 98%, respectively. For the same molecule, in assay [5], the “α-Glc % Ra (% remaining activity at 100 µM)” value came out at 93%. Further, the “β-Glc % Ra (% remaining activity at 100 µM)” value with β-glucosidase (almond) came to 37%. Besides, at β-glucosidase (almond), the IC50 was 87 µM. The “ceramide-specific glucosyltransferase IC50 (LE rat)” value in assay [6] is “n.i”.
Regarding `CCCCCCCCCN1CCC[C@@H](O)[C@H](O)[C@@H](O)C1` [Compound 2, (3S,4S,5R)-1-Nonylazocane-3,4,5-triol], the figures for the IC50 (in assay [1]; at β-glucosidase (almond)) were 803 µM and 92 µM, respectively. Further, the “ceramide-specific glucosyltransferase IC50 (C57BL/6, mouse)” value in assay [2] is listed as “n.i”. Also, the “β-Man % Ra (% remaining activity at 100 µM)” value in assay [3] is reported as 93%. The remaining activity at 100 µM was 100% in assay [4], 100% in assay [7] and 92% in assay [8]. Moreover, the “α-Glc % Ra (% remaining activity at 100 µM)” value in assay [5] worked out at 84%. Also, in the assay with β-glucosidase (almond), the “β-Glc % Ra (% remaining activity at 100 µM)” value is reported as 43%. In [6], the “ceramide-specific glucosyltransferase IC50 (LE rat)” value is “n.i”.
As to `CCCCN1C[C@@H](O)[C@@H](O)[C@@H](O)[C@H](O)[C@@H](O)C1` [Compound 5, (3S,4R,5S,6R,7R)-1-Butylazocane-3,4,5,6,7-pentaol], the “β-glucosidase 2 IC50 (LE rat)” value in [1] was “did not show inhibitory activity and n.i”. Also, the “ceramide-specific glucosyltransferase IC50 (C57BL/6, mouse)” value in assay [2] is on record as “n.i”. The “β-Man % Ra (% remaining activity at 100 µM)” value in [3] was 100%. For the same molecule, in assay [4] (setting [9]), the “α-Gal % Ra (% remaining activity at 100 µM)” value is 100%. The “α-Glc % Ra (% remaining activity at 100 µM)” value in assay [5] came to 89%. Also, the “β-Glc % Ra (% remaining activity at 100 µM)” value in the assay on β-glucosidase (almond) is recorded as 87%. In addition, in assay [6], the “ceramide-specific glucosyltransferase IC50 (LE rat)” value is “n.i”. The “α-Man % Ra (% remaining activity at 100 µM)” value in assay [7] (setting [9]) is 100%. The “β-Gal % Ra (% remaining activity at 100 µM)” value in assay [8] (setting [9]) was determined as 95%.
In the case of `CCCCN1[C@H](CO)C(O)[C@H]1CO` [Compound 22, ((2R,4R)-1-Butyl-3-hydroxyazetidine-2,4-diyl)dimethanol], the IC50 in [1], in assay [2] and in assay [6] was > 300 µM in each case. In assay [3], the “β-Man % Ra (% remaining activity at 100 µM)” value is 99%. Besides, the values for the remaining activity at 100 µM in [4], in [7] and in assay [8] were 100%, 99% and 99%, respectively. Further, the “α-Glc % Ra (% remaining activity at 100 µM)” value in assay [5] is reported as 100%. For the same molecule, the “β-Glc % Ra (% remaining activity at 100 µM)” value in the assay on β-glucosidase (almond) is recorded as 93%.
